Source: ChEMBL document CHEMBL4184148 (Bioorg Med Chem Lett, 2017)

How the values were obtained:
[1] = target: Serine/threonine-protein kinase PLK4 (Homo sapiens, UniProt O00444); experiment: Inhibition of GST-tagged human PLK4 (1 to 836 residues) by Lanthascreen binding assay
[2] = target: Tyrosine-protein kinase ABL1 (Homo sapiens) (UniProt P00519); experiment: Binding affinity to wild-type human phosphorylated ABL1 (S229 to K512 residues) expressed in HEK293 cells at 1 uM by Kinomescan method relative to control; assay type: cell-based
[3] = target: Cytoplasmic tyrosine-protein kinase BMX (Homo sapiens) (UniProt P51813); experiment: Binding affinity to wild-type human full length BMX (M1 to H675 residues) expressed in Escherichia coli BL21 at 1 uM by Kinomescan method relative to control
[4] = target: Mitotic checkpoint serine/threonine-protein kinase BUB1 (Homo sapiens) (UniProt O43683); experiment: Binding affinity to wild-type human partial length BUB1 (Q724 to K1085 residues) expressed in HEK293 cells at 1 uM by Kinomescan method relative to control; assay type: cell-based
Sequence of Mitotic checkpoint serine/threonine-protein kinase BUB1 (Homo sapiens) (O43683 whole entry, looked up, the tested form may be a part): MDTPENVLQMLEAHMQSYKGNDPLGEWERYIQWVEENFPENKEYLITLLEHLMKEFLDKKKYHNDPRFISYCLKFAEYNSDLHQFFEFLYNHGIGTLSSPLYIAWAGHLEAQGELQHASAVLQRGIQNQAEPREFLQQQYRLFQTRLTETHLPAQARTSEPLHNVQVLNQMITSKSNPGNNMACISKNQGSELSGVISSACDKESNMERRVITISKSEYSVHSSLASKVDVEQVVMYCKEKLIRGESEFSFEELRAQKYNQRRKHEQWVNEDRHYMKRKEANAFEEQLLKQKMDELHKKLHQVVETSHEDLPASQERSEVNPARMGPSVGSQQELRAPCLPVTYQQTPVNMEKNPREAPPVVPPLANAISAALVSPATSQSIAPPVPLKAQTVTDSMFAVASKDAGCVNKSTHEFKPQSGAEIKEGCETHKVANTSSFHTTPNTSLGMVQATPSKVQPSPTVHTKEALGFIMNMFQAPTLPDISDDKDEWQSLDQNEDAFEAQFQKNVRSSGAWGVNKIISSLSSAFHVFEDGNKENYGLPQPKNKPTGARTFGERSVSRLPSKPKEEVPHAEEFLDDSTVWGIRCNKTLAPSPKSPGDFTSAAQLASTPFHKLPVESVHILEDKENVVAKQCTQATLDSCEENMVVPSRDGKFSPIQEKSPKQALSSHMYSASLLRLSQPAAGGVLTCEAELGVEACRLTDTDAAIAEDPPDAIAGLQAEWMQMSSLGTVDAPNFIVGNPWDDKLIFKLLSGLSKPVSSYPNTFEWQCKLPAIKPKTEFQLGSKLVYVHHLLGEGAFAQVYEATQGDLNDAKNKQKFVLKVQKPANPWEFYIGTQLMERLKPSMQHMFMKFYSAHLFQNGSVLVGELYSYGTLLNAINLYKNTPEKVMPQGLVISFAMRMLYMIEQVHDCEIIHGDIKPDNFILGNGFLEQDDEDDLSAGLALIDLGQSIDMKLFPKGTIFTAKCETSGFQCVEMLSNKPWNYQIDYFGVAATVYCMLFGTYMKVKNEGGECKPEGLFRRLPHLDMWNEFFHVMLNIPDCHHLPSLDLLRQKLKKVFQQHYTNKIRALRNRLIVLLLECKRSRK

[5] = target: Cyclin-dependent kinase 4 (Homo sapiens) (UniProt P11802); experiment: Binding affinity to wild-type human full length CDK4 (M1 to E303 residues) expressed in HEK293 cells at 1 uM by Kinomescan method relative to control; assay type: cell-based
[6] = target: Cyclin-dependent kinase 5 (Homo sapiens) (UniProt Q00535); experiment: Binding affinity to wild-type human full length CDK5 (M1 to P292 residues) expressed in Escherichia coli BL21 at 1 uM by Kinomescan method relative to control
Method in brief: (§1)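 Run as one kinome-wide competition binding panel with each compound at a single fixed concentration. Results were plotted as a kinome-wide selectivity map.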

[7] = target: Citron Rho-interacting kinase (Homo sapiens) (UniProt O14578); experiment: Binding affinity to wild-type human partial length CIT (M68 to E432 residues) expressed in Escherichia coli BL21 at 1 uM by Kinomescan method relative to control
[8] = target: Myotonin-protein kinase (Homo sapiens) (UniProt Q09013); experiment: Binding affinity to wild-type human partial length DMPK (V47 to V415 residues) expressed in Escherichia coli BL21 at 1 uM by Kinomescan method relative to control
Sequence of Myotonin-protein kinase (Homo sapiens) (Q09013 whole entry, the tested form may be a part): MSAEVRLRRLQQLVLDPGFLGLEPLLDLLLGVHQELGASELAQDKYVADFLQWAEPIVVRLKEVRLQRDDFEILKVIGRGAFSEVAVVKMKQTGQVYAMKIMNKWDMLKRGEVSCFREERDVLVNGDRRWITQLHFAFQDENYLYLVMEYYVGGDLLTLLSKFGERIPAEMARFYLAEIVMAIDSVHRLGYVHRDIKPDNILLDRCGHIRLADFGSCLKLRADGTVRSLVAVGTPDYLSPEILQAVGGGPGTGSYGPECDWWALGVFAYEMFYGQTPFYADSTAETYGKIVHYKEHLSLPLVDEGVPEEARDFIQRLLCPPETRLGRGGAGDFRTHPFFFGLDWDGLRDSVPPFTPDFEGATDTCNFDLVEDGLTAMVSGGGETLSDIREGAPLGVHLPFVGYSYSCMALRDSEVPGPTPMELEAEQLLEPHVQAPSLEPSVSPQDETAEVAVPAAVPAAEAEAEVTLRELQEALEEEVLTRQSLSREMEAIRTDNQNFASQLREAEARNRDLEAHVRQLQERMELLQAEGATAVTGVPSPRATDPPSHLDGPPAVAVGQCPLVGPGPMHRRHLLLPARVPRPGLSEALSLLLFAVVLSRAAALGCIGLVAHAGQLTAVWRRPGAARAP

[9] = system: Receptor-type tyrosine-protein kinase FLT3 (Homo sapiens), P36888 [N841I]; experiment: Binding affinity to human partial length FLT3 N841I mutant (V592 to Y969 residues) expressed in Escherichia coli BL21 at 1 uM by Kinomescan method relative to control
[10] = target: Glycogen synthase kinase-3 alpha (Homo sapiens) (UniProt P49840); experiment: Binding affinity to wild-type human full length GSK3A (M1 to S483 residues) expressed in Escherichia coli BL21 at 1 uM by Kinomescan method relative to control; method in brief: as §1
[11] = target: Homeodomain-interacting protein kinase 2 (Homo sapiens) (UniProt Q9H2X6); experiment: Binding affinity to wild-type human partial length HIPK2 (M153 to S564 residues) expressed in HEK293 cells at 1 uM by Kinomescan method relative to control; assay type: cell-based
[12] = target: Homeodomain-interacting protein kinase 4 (Homo sapiens) (UniProt Q8NE63); experiment: Binding affinity to wild-type human partial length HIPK4 (M1 to V384 residues) expressed in Escherichia coli BL21 at 1 uM by Kinomescan method relative to control
[13] = target: Insulin-like growth factor 1 receptor (Homo sapiens) (UniProt P08069); experiment: Binding affinity to wild-type human partial length IGF1R (L972 to D1294 residues) expressed in Escherichia coli BL21 at 1 uM by Kinomescan method relative to control
[14] = target: Interleukin-1 receptor-associated kinase 3 (Homo sapiens) (UniProt Q9Y616); experiment: Binding affinity to wild-type human partial length IRAK3 (V147 to E596 residues) expressed in Escherichia coli BL21 at 1 uM by Kinomescan method relative to control
[15] = target: Mitogen-activated protein kinase 10 (Homo sapiens) (UniProt P53779); experiment: Binding affinity to wild-type human partial length JNK3 (V28 to Q422 residues) expressed in HEK293 cells at 1 uM by Kinomescan method relative to control; assay type: cell-based
Sequence of Mitogen-activated protein kinase 10 (Homo sapiens) (P53779 whole entry, the tested form may be a part): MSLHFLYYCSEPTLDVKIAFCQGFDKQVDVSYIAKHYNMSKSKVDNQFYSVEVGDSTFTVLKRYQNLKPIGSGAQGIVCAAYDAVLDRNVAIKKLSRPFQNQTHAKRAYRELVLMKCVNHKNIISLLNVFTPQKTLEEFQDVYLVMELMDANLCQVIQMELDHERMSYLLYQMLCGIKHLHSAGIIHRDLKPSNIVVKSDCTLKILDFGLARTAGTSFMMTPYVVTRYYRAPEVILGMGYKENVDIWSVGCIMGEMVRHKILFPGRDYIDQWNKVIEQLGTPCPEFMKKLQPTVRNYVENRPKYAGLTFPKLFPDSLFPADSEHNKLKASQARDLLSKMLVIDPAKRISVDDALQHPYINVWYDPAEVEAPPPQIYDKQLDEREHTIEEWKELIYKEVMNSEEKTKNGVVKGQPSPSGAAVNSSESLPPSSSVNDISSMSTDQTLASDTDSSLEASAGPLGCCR

[16] = target: Serine/threonine-protein kinase MRCK beta (Homo sapiens) (UniProt Q9Y5S2); experiment: Binding affinity to wild-type human partial length MRCKB (L56 to S417 residues) expressed in Escherichia coli BL21 at 1 uM by Kinomescan method relative to control
[17] = target: Mitogen-activated protein kinase 11 (Homo sapiens) (UniProt Q15759); experiment: Binding affinity to wild-type human full length p38-beta (M1 to Q364 residues) expressed in Escherichia coli BL21 at 1 uM by Kinomescan method relative to control
Method in brief: (§2)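 Kinome-wide competition binding panel run by an outside provider, with each compound tested at a single concentration. Activity is read against the kinase panel.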

[18] = target: Serine/threonine-protein kinase PAK 6 (Homo sapiens) (UniProt Q9NQU5); experiment: Binding affinity to wild-type human partial length PAK6 (N298 to C681 residues) expressed in Escherichia coli BL21 at 1 uM by Kinomescan method relative to control
[19] = target: 3-phosphoinositide-dependent protein kinase 1 (Homo sapiens) (UniProt O15530); experiment: Binding affinity to wild-type human full length PDPK1 (M1 to Q556 residues) expressed in Escherichia coli BL21 at 1 uM by Kinomescan method relative to control; method in brief: as §2
[20] = target: cAMP-dependent protein kinase catalytic subunit alpha (Homo sapiens) (UniProt P17612); experiment: Binding affinity to wild-type human partial length PKAC-alpha (G10 to F351 residues) expressed in Escherichia coli BL21 at 1 uM by Kinomescan method relative to control
[21] = target: Serine/threonine-protein kinase RIO2 (Homo sapiens) (UniProt Q9BVS4); experiment: Binding affinity to wild-type human partial length RIOK2 (M1 to D313 residues) expressed in HEK293 cells at 1 uM by Kinomescan method relative to control; assay type: cell-based
Sequence of Serine/threonine-protein kinase RIO2 (Homo sapiens) (Q9BVS4 whole entry, looked up, the tested form may be a part): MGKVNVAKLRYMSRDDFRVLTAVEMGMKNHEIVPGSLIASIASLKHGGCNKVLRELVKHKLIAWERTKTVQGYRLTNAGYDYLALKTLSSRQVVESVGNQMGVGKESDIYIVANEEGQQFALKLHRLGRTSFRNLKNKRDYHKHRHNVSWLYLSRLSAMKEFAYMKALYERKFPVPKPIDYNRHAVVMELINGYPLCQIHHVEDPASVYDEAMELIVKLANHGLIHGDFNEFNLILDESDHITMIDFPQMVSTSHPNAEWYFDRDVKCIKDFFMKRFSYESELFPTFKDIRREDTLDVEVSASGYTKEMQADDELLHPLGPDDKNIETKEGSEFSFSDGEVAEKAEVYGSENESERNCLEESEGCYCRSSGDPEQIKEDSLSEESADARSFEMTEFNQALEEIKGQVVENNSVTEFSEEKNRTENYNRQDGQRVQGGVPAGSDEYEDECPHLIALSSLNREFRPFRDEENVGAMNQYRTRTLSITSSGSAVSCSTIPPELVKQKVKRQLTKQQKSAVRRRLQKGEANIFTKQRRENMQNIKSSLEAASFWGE

[22] = target: Ribosomal protein S6 kinase alpha-5 (Homo sapiens) (UniProt O75582); experiment: Binding affinity to wild-type human partial length C-terminal RPS6KA5 kinase domain 2 (V390 to T718 residues) expressed in Escherichia coli BL21 at 1 uM by Kinomescan method relative to control
[23] = target: Serine/threonine-protein kinase Sgk3 (Homo sapiens) (UniProt Q96BR1); experiment: Binding affinity to wild-type human partial length SGK3 (M119 to L496 residues) expressed in HEK293 cells at 1 uM by Kinomescan method relative to control; assay type: cell-based
Sequence of Serine/threonine-protein kinase Sgk3 (Homo sapiens) (Q96BR1 whole entry, the tested form may be a part): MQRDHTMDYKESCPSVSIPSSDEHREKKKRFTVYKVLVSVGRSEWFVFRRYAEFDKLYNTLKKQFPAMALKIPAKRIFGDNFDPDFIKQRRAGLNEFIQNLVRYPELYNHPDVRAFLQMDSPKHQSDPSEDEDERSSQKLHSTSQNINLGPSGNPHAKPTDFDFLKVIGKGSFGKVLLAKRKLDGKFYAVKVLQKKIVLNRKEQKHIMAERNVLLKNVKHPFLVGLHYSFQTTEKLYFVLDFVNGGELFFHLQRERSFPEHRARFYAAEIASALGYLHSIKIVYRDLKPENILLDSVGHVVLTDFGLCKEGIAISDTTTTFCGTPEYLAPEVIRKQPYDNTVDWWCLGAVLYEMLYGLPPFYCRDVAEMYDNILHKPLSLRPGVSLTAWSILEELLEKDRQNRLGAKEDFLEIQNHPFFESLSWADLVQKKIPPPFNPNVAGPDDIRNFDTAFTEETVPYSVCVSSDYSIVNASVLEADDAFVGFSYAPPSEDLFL

[24] = target: Tyrosine-protein kinase Srms (Homo sapiens) (UniProt Q9H3Y6); experiment: Binding affinity to wild-type human partial length SRMS (L208 to P488 residues) expressed in HEK293 cells at 1 uM by Kinomescan method relative to control; assay type: cell-based
Sequence of Tyrosine-protein kinase Srms (Homo sapiens) (Q9H3Y6 whole entry, the tested form may be a part): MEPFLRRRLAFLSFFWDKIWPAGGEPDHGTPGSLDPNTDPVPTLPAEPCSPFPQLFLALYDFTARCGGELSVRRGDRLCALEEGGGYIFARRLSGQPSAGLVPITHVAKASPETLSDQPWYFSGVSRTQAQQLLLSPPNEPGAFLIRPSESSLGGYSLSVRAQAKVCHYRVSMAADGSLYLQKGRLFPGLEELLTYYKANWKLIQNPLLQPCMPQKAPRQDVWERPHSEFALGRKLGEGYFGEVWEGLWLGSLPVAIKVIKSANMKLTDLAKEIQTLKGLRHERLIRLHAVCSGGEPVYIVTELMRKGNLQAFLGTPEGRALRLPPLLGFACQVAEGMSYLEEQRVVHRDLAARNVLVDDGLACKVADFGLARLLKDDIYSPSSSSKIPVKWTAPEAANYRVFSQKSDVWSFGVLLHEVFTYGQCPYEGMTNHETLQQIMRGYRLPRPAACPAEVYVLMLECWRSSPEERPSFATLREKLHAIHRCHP

[25] = target: Vascular endothelial growth factor receptor 2 (Homo sapiens) (UniProt P35968); experiment: Binding affinity to wild-type human partial length VEGFR2 (R787 to P1253 residues) expressed in HEK293 cells at 1 uM by Kinomescan method relative to control; assay type: cell-based
Sequence of Vascular endothelial growth factor receptor 2 (Homo sapiens) (P35968 whole entry, the tested form may be a part): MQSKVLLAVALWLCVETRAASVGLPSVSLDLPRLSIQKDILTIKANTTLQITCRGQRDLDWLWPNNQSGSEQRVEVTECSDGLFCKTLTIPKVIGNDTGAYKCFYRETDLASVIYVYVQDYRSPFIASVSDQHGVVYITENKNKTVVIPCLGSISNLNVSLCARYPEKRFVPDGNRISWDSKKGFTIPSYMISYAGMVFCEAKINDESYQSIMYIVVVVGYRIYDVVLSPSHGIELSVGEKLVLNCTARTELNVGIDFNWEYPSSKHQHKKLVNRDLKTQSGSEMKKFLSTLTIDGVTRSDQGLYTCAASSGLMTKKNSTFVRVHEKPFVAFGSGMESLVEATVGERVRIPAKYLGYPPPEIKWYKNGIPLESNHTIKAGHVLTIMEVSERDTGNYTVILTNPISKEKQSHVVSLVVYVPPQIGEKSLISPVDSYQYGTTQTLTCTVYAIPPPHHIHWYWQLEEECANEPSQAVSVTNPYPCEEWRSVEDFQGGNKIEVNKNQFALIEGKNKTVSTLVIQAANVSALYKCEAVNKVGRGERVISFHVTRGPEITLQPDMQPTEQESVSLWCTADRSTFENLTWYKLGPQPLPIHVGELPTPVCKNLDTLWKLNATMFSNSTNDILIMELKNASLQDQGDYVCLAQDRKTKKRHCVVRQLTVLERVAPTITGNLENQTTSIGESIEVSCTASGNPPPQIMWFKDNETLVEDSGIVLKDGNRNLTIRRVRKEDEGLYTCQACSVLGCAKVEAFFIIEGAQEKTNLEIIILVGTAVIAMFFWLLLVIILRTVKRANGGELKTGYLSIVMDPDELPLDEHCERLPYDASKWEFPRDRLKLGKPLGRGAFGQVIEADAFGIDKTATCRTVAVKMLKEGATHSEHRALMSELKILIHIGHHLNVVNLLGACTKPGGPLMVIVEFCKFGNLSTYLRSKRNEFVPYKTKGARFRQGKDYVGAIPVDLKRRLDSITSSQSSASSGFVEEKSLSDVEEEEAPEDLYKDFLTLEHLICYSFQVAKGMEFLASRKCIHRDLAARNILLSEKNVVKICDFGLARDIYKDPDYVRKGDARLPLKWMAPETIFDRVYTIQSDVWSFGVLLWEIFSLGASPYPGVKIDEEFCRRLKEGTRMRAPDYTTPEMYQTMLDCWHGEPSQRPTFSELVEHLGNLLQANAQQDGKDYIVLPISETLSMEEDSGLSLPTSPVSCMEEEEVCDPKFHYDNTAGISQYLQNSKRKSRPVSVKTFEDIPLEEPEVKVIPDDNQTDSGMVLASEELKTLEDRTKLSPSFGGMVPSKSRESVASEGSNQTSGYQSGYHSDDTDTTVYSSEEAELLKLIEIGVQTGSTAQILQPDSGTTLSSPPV

[26] = target: Serine/threonine-protein kinase VRK2 (Homo sapiens) (UniProt Q86Y07); experiment: Binding affinity to wild-type human partial length VRK2 (M1 to T336 residues) expressed in HEK293 cells at 1 uM by Kinomescan method relative to control; assay type: cell-based

SMILES | IC50 [1] [nM] | Activity [2] [%] | Activity [3] [%] | Activity [4] [%] | Activity [5] [%] | Activity [6] [%] | Activity [7] [%] | Activity [8] [%] | Activity [9] [%] | Activity [10] [%] | Activity [11] [%] | Activity [12] [%] | Activity [13] [%] | Activity [14] [%] | Activity [15] [%] | Activity [16] [%] | Activity [17] [%] | Activity [18] [%] | Activity [19] [%] | Activity [20] [%] | other results
C=CC(=O)Nc1ccc(C(=O)Nc2ccc(Nc3ncc4c(n3)N(C)c3ccc(C)cc3C(=O)N4C)cc2)cc1 | 43.5 | 94 | 99 | 95 | 100 | 99 | 93 | 96 | 100 | 100 | 94 | 95 | 100 | 98 | 100 | 96 | 89 | 91 | 100 | 100 | Activity [21]: 93%; Activity [22]: 100%; Activity [23]: 79%; Activity [24]: 73%; Activity [25]: 88%; Activity [26]: 100%
CCC(=O)Nc1ccc(C(=O)Nc2ccc(Nc3ncc4c(n3)N(C)c3ccc(C)cc3C(=O)N4C)cc2)cc1 | 82 | 90 | 90 | 98 | 89 | 87 | 97 | 100 | 81 | 100 | 100 | 95 | 84 | 89 | 92 | 98 | 100 | 94 | 96 | 87 | Activity [21]: 58%; Activity [22]: 82%; Activity [23]: 81%; Activity [24]: 89%; Activity [25]: 76%; Activity [26]: 61%
